Only some compounds are listed: those with a hit (about 1.5% of all), similar ones and a draw of the others.
T cell modulator: modulates CD8 T cell binding to vesicles; 2C CD8+ T cell-vesicle binding, flow cytometry; hits give low values; response (vesicle binding), % at 7 µM; 330,000 tested, 0.068% active; AID 2052;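 active means response, share of CD8 T cells binding vesicles, and their 90th percentile fluorescence all below set limits, cut at about 80% in these data, passing the limit was not always enough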;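 further: values below 100% mean blocked vesicle binding to the CD8+ T cells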
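Assay system – 2C mouse CD8+ T cells · Also added – QL9-loaded Drosophila micro-vesicles · Timing – Cell–vesicle co-incubation 1.5 h at 37 °C, staining 20 min on ice · Signal – flow cytometry of vesicle-bound cells · Measure – percent CD8+ FL2 mean versus row control · Controls – Peptide-free naked vesicles (low) and QL9 vesicles with 0.7% DMSO vehicle (high)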
HDAC3 inh: human HDAC3 inhibition. O15379. recombinant HDAC3, fluorogenic peptide/trypsin coupled, fluorescence. inhibition, % at 8.3 µM. 320,000 tested, 0.15% active; in the data active means inhibition above about 26%, passing the limit was not always enough
Target sequence (O15379 whole entry, looked up): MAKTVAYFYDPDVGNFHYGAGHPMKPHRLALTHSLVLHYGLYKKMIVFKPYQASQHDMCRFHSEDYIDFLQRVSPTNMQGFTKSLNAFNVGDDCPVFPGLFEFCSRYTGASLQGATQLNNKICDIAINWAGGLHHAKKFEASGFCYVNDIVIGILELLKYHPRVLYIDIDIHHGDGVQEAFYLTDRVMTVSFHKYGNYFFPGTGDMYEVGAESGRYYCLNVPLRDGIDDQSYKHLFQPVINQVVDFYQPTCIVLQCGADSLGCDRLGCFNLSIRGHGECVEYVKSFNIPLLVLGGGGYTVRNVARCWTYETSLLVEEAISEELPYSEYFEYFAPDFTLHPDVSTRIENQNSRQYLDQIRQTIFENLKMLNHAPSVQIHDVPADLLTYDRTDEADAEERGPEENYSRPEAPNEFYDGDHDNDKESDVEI
Arr AP2 block: inhibitors of human beta-arrestin and AP2 interaction. FITC-arrestin peptide / GST-AP2 beads, flow cytometry; AP2 beta2 appendage carries R879A mutation. inhibition, % at 10 µM. 340,000 tested, 0.31% active;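 active means inhibition above a set limit, near 3 SD of compounds lacking own fluorescence, cut at about 54% in these data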;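 further: plate controls were DMSO wells for no effect and 5 µM unlabelled arrestin peptide for full effect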
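System: GST-AP2 R879A glutathione beads | Also added: FITC-arrestin peptide, 50 nM | Times: 12 min plus 1 h, RT | Signal: Bead flow cytometry, FITC channel | Buffer or medium: PBS with 0.05% Tween 20 and 0.1% BSA | Read-out basis: Percent drop in bead-associated FITC signal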
LANA-H2B inh: blocks KSHV LANA binding to histone H2A/H2B; cell-free LANA-H2A/H2B peptide, fluorescence polarization; 320,000 tested, 0.6% active; AID 2629; inhibition, % (no concentration beside the values); Q9QR71; in the data active means inhibition mostly above about 10%, no sharp cut-off; inactive means mostly below about 6.7%
DSG3 Ab inh: human desmoglein-3 autoantibody binding inhibition | P32926 | DSG3-coupled beads, scFv-anti-DSG3-GFP binding, flow cytometry; hits give low values | binding (percent of control), % at 10 µM | 310,000 tested, 0.48% active | AID 588358;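 active means binding more than 3 SD below its plate's average and above zero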;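 further: hits lower antibody fragment binding to DSG3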
Numbers without * were called inactive; i = inactive; u = inconclusive; x = no result given; + = active, no number.

SMILES	T cell modulator	HDAC3 inh	Arr AP2 block	LANA-H2B inh	DSG3 Ab inh
CCN(C(=O)COC(=O)c1cc(Cl)ccc1OC)c1c(N)n(Cc2ccccc2)c(=O)[nH]c1=O	331.3	-0.8	-38.0	38.8*	101.0
CC(C)NC(=O)Nc1ccc2c(c1)C(=O)N([C@H](C)CO)C[C@H](C)[C@@H](CN(C)C(=O)Nc1ccc(C(F)(F)F)cc1)O2	244.4	9.0	-3.0	+	99.5
c1ccc2c(c1)OCC(CNCC1COc3ccccc3O1)O2 (stereo not drawn)	192.9	2.3	0.3	-4.6	116.0
CC(=O)c1ccc(S(=O)(=O)Nc2c(C)nn(C)c2C)cc1	x	x	19.4	x	97.8
COc1ccccc1Nc1nc(-c2sc(N)nc2C)cs1	269.9	8.2	15.4	-1.2	101.2
O=C(Nc1ccc(N2CCCC2)cc1)c1cc(Cl)ccc1Cl	226.6	10.0	-3.2	-8.0	70.9*
CC(=O)c1c(C(C)=O)c(C)n(-c2cccc([N+](=O)[O-])c2)c1C	296.4	x	-3.0	x	91.0
O=C(N/C(=C/c1ccc([N+](=O)[O-])cc1)C(=O)N1CCOCC1)c1ccco1	230.5	-16.9	-8.8	14.5*	113.7
CC[C@]12c3[nH]c4ccc(Cl)cc4c3CCN1C(=O)[C@@H](CC(=O)NCCCn1ccnc1)C[C@@H]2C(=O)N1CCN(C(=O)C2CC2)CC1	x	x	32.1	x	94.5
COc1cccc(SCc2noc(C(=O)NCCC(C)C)c2C(=O)NCCC(C)C)c1	493.7	11.3	30.4	-4.2	98.1
CSc1ccccc1NC(=O)CN(C)C(C)C(=O)NCc1ccc2c(c1)OCO2 (stereo not drawn)	195.7	-1.3	13.5	4.4	97.8
O=C(NCCc1ccccc1)C1CCN(c2nc3ccccc3o2)CC1	127.5	-3.7	-1.3	14.3*	105.4
O=C(/C=C/c1ccccc1)NC(=S)Nc1ccc(N2CCOCC2)cc1	414.1	2.6	-3.7	2.2	75.8*
COc1cc(C(=O)NCCc2ccc(F)cc2)ccc1OCC(=O)N1CCOCC1	316.8	x	7.9	5.6	86.4*
COCCNC(=O)C(c1ccc(F)cc1)N(C(=O)CCC(=O)Nc1ccccn1)c1cccc(C)c1 (stereo not drawn)	203.7	-1.6	10.3	6.1	100.7
N#Cc1ccccc1NC(=O)c1ccc2c(Cl)c3c(nc2c1)CCCC3	188.8	9.8	0.0	-5.9	92.8*
CCN(C(=S)Nc1cccc2ccccc12)c1ccccc1	x	x	x	x	102.7
Cc1ccc(S(=O)(=O)NCCCNS(C)(=O)=O)cc1	294.8	-2.2	22.4	3.9	94.2
COc1ccc(/C=C/C(=O)NC(=S)Nc2cc([N+](=O)[O-])ccc2O)cc1OC	176.7	-0.8	11.9	6.6	85.3*
O=C(C[C@H]1C/C=C\CC[C@H](Cc2ccc(F)cc2)C(=O)OC[C@@H]2CCCN2C1=O)N[C@H](CO)Cc1ccccc1	363.6	5.6	x	2.0	106.3
CC12CCC(=O)N1C(C(=O)Nc1ccc(Cl)c(Cl)c1)CS2 (stereo not drawn)	140.0	3.5	-4.3	-4.1	97.8
COc1ccc([N+](=O)[O-])cc1NCC(=O)Nc1cccc(S(=O)(=O)N2CCCC2)c1	x	x	5.6	x	101.0
Cc1c(C)c2ccc(OCC(=O)N3CCOCC3)c(C)c2oc1=O	75.0	-18.1	27.3	+	119.4
COC(=O)c1ccc(NC(=O)C2CC(=O)N(c3cc(C)ccc3C)C2)cc1 (stereo not drawn)	181.5	5.7	-1.4	4.2	100.8
FC(F)(F)c1cccnc1-n1cncn1	218.8	-0.7	19.1	12.7*	103.9
SMILES	T cell modulator	HDAC3 inh	Arr AP2 block	LANA-H2B inh	DSG3 Ab inh
COc1ccccc1NC(=O)[C@@H]1CCCN1S(=O)(=O)c1ccc(Cl)cc1	133.4	-3.6	30.0	1.2	x
O=c1c2c([N+](=O)[O-])cc([N+](=O)[O-])cc2sn1-c1ccc(Br)cc1	i	u	40.5	3.7	-121.2*
CCC(CO)[n+]1c(C)cc(/C=C2\Sc3ccccc3N2Cc2ccccc2)cc1C (stereo not drawn)	i	26.3*	8.3	-249.6	223.7
Cc1cc(C)cc(NC(=O)N2CCCN(c3ncccc3[N+](=O)[O-])CC2)c1	533.4	-3.5	38.3	14.1*	109.0
Nc1c(S(=O)(=O)c2ccccc2)cnc2c(-c3ccc(F)cc3)cnn12	298.3	3.0	15.7	1.6	-18.2*
CC(NC(=O)CCC(=O)N1CCCCCC1)c1ccccc1 (stereo not drawn)	220.9	-0.6	5.9	14.1*	92.7
Cc1cccn2c(CNCCc3ccco3)c(C(=O)N3CCOCC3)nc12	x	x	-23.6	x	x
COCCn1c(-c2ccc(NC(C)=O)cc2)nc2c1c(=O)[nH]c(=O)n2CC(C)C	508.4	-26.9	27.4	12.8*	99.8
O=C(Nc1cc(Cl)ccc1Oc1ccccc1)c1cnccn1	189.8	-3.3	3.1	2.8	66.1*
CCN(CC(=O)Nc1c(F)cccc1F)C(=O)c1ccc(=O)n(C)n1	x	x	-3.9	x	89.3
